Test results as given in ChEMBL document CHEMBL1821586, “Identification and biological activities of new taccalonolide microtubule stabilizers” (J Med Chem, 2011).
The source made the active and inactive calls. No cut-off for these calls is given here.

Tests used:
HeLa [1] = assay: Induction of interphase microtubule bundling in human HeLa cells at 0.5 uM after 18 hrs by indirect immunofluorescence analysis; format: cell-based
HeLa [2] = assay: Cell cycle arrest in human HeLa cells assessed as accumulation of cells at G2/M phase at 12 nM after 18 hrs by flow cytometric analysis; format: functional, cell-based
Procedure, shortened: (§1)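 DNA stained with propidium iodide (Krishan's reagent); DNA content measured by flow cytometry and plotted as PI intensity vs events.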

[3] = Antitumor activity against mouse 16/C cells allografted in mouse B6C3F1 assessed as decrease in tumor mass at 73.5 mg/kg, iv; format: functional
Procedure, shortened: (§2)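 Female B6C3F1 mice (mean 19.3 ± 1.0 g) carried bilateral s.c. Mammary 16/C tumor fragments implanted day 0, 5 mice/group. […] All were given IV in 0.2 ml. Tumor mass = L×W²/2, measured 2–3 times weekly. %T/C = treated/control median mass, zeros included, taken when control tumors reach ~700–1200 mg.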

[4] = Antitumor activity against mouse 16/C cells allografted in mouse B6C3F1 assessed as delay in tumor growth at 73.5 mg/kg, iv relative to control; format: functional
Procedure, shortened: (§3)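 Mammary 16/C fragments implanted s.c. bilaterally in female B6C3F1 mice on day 0, 5 mice/group, IV dosing in 0.2 ml. Tumors measured 2–3 times weekly. T-C = median days for treated vs control tumors to reach 1000 mg. Gross log cell kill = (T-C)/3.32×Td, with Td the doubling time from a log-linear fit of control tumor growth.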

[5] = Antitumor activity against mouse 16/C cells allografted in mouse B6C3F1 assessed as gross log cell killing at 73.5 mg/kg, iv relative to control; format: functional
Mus musculus [6] = assay: Toxicity in B6C3F1 mouse allografted with mouse 16/C cells assessed as mean body weight loss at 73.5 mg/kg, iv (reference value: -2.2%); format: organism-based; design: dose 73.5 mg/kg, route intravenous; details: in vivo
HeLa [7] = assay: Inhibition of beta tubulin in human HeLa cells assessed asultiple abnormal mitotic spindle formation at 12 nM after 18 hrs by immunofluorescence analysis; format: cell-based
HeLa [8] = assay: Induction of interphase microtubule bundling in human HeLa cells at 0.6 uM after 18 hrs by indirect immunofluorescence; format: cell-based
HeLa [9] = assay: Cell cycle arrest in human HeLa cells assessed as accumulation of cells at G2/M phase at 0.6 uM after 18 hrs by flow cytometric analysis; format: functional, cell-based; procedure, shortened: as §1
HeLa [10] = assay: Antiproliferative activity against human HeLa cells after 48 hrs by SRB assay; format: functional, cell-based
Procedure, shortened: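 HeLa cells grown in BME with 10% FBS and 50 µg/ml gentamicin, drug-treated 48 h, proliferation read by SRB assay.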

HeLa [11] = assay: Inhibition of beta tubulin in human HeLa cells assessed asultiple abnormal mitotic spindle formation at 0.6 uM after 18 hrs by immunofluorescence analysis; format: cell-based
HeLa [12] = assay: Induction of interphase microtubule bundling in human HeLa cells at 0.8 uM after 18 hrs by indirect immunofluorescence analysis; format: cell-based
HeLa [13] = assay: Cell cycle arrest in human HeLa cells assessed as accumulation of cells at G2/M phase at 0.8 uM after 18 hrs by flow cytometric analysis; format: functional, cell-based
HeLa [14] = assay: Inhibition of beta tubulin in human HeLa cells assessed asultiple abnormal mitotic spindle formation at 0.8 uM after 18 hrs by immunofluorescence analysis; format: cell-based
HeLa [15] = assay: Induction of interphase microtubule bundling in human HeLa cells at 57 uM after 18 hrs by indirect immunofluorescence; format: cell-based
HeLa [16] = assay: Cell cycle arrest in human HeLa cells assessed as accumulation of cells at G2/M phase at 111 uM after 18 hrs by flow cytometric analysis; format: functional, cell-based; procedure, shortened: as §1
HeLa [17] = assay: Inhibition of beta tubulin in human HeLa cells assessed asultiple abnormal mitotic spindle formation at 57 uM after 18 hrs by immunofluorescence analysis; format: cell-based
HeLa [18] = assay: Induction of interphase microtubule bundling in human HeLa cells at 0.32 uM after 18 hrs by indirect immunofluorescence; format: cell-based
HeLa [19] = assay: Inhibition of beta tubulin in human HeLa cells assessed asultiple abnormal mitotic spindle formation at 0.32 uM after 18 hrs by immunofluorescence analysis; format: cell-based
HeLa [20] = assay: Cell cycle arrest in human HeLa cells assessed as accumulation of cells at G2/M phase at 0.32 uM after 18 hrs by flow cytometric analysis; format: functional, cell-based; procedure, shortened: as §1
HeLa [21] = assay: Induction of interphase microtubule bundling in human HeLa cells at 2.5 uM after 18 hrs by indirect immunofluorescence analysis; format: cell-based
HeLa [22] = assay: Cell cycle arrest in human HeLa cells assessed as accumulation of cells at G2/M phase at 2.5 uM after 18 hrs by flow cytometric analysis; format: functional, cell-based; procedure, shortened: as §1
[23] = Antitumor activity against mouse 16/C cells allografted in mouse B6C3F1 assessed as decrease in tumor mass at 90 mg/kg, iv administered on days 1,4,6, 8, 9, 10 and 11 relative to control; format: functional; procedure, shortened: as §2
[24] = Antitumor activity against mouse 16/C cells allografted in mouse B6C3F1 assessed as decrease in tumor mass at 54 mg/kg, iv administered on days 1,4,6, 8, 9, 10 and 11 relative to control; format: functional; procedure, shortened: as §2
[25] = Antitumor activity against mouse 16/C cells allografted in mouse B6C3F1 assessed as delay in tumor growth at 90 mg/kg, iv administered on days 1,4,6, 8, 9, 10 and 11 relative to control; format: functional; procedure, shortened: as §3
[26] = Antitumor activity against mouse 16/C cells allografted in mouse B6C3F1 assessed as delay in tumor growth at 54 mg/kg, iv administered on days 1,4,6, 8, 9, 10 and 11 relative to control; format: functional; procedure, shortened: as §3
[27] = Antitumor activity against mouse 16/C cells allografted in mouse B6C3F1 assessed as gross log cell killing at 90 mg/kg, iv administered on days 1,4,6, 8, 9, 10 and 11 relative to control; format: functional
Procedure, shortened: (§4)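 Mammary 16/C tumor fragments implanted bilaterally s.c. in female B6C3F1 mice on day 0, 5 mice/group. Taccalonolides in 50% DMSO:50% Cremophor stock, diluted with sterile water, given i.v. in 0.2 ml on days 1, 4, 6, plus one dose 2–3 days later (A, N) or further doses days 8, 9, 11 (E). Tumor mass = length × width²/2, measured 2–3 times weekly. Gross log cell kill = (T-C)/3.32 × Td, with T-C the days to 1000 mg.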

[28] = Antitumor activity against mouse 16/C cells allografted in mouse B6C3F1 assessed as gross log cell killing at 54 mg/kg, iv administered on days 1,4,6, 8, 9, 10 and 11 relative to control; format: functional; procedure, shortened: as §4
Mus musculus [29] = assay: Toxicity in B6C3F1 mouse allografted with mouse 16/C cells assessed as mean body weight loss at 90 mg/kg, iv administered on days 1,4,6, 8, 9, 10 and 11 (reference value: -2.2%); format: organism-based; design: dose 90 mg/kg, route intravenous; details: in vivo
Mus musculus [30] = assay: Toxicity in B6C3F1 mouse allografted with mouse 16/C cells assessed as mean body weight loss at 54 mg/kg, iv administered on days 1,4,6, 8, 9, 10 and 11 (reference value: -2.2%); format: organism-based; design: dose 54 mg/kg, route intravenous; details: in vivo
[31] = Toxicity in B6C3F1 mouse allografted with mouse 16/C cells assessed as lethality at 90 mg/kg, iv administered on days 1,4,6, 8, 9, 10 and 11 measured after 12 days relative to control; format: organism-based; design: dose 90 mg/kg, route intravenous; details: in vivo, read-out: Activity
Procedure, shortened: (§5)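 Female B6C3F1 mice, 5 per group, bore bilateral s.c. Mammary 16/C fragments. Taccalonolides in DMSO:Cremophor diluted with water were given i.v. on days 1, 4, 6 plus a later dose (A, N) or days 8, 9, 11 (E). Mice were weighed and observed daily, and lethality was recorded per group.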

[32] = Toxicity in B6C3F1 mouse allografted with mouse 16/C cells assessed as lethality at 54 mg/kg, iv administered on days 1,4,6, 8, 9, 10 and 11 measured after 12 days relative to control; format: organism-based; design: dose 54 mg/kg, route intravenous; details: in vivo, read-out: Activity; procedure, shortened: as §5
HeLa [33] = assay: Inhibition of beta tubulin in human HeLa cells assessed asultiple abnormal mitotic spindle formation at 2.5 uM after 18 hrs by immunofluorescence analysis; format: cell-based
HeLa [34] = assay: Induction of interphase microtubule bundling in human HeLa cells at 3.5 uM after 18 hrs by indirect immunofluorescence analysis; format: cell-based
HeLa [35] = assay: Cell cycle arrest in human HeLa cells assessed as accumulation of cells at G2/M phase at 3.5 uM after 18 hrs by flow cytometric analysis; format: functional, cell-based; procedure, shortened: as §1
HeLa [36] = assay: Inhibition of beta tubulin in human HeLa cells assessed asultiple abnormal mitotic spindle formation at 3.5 uM after 18 hrs by immunofluorescence analysis; format: cell-based
HeLa [37] = assay: Induction of interphase microtubule bundling in human HeLa cells at 13.5 uM after 18 hrs by indirect immunofluorescence; format: cell-based
HeLa [38] = assay: Cell cycle arrest in human HeLa cells assessed as accumulation of cells at G2/M phase at 13.5 uM after 18 hrs by flow cytometric analysis; format: functional, cell-based; procedure, shortened: as §1
HeLa [39] = assay: Inhibition of beta tubulin in human HeLa cells assessed asultiple abnormal mitotic spindle formation at 13.5 uM after 18 hrs by immunofluorescence analysis; format: cell-based

## CC(=O)O[C@H]1C(=O)[C@@]2(C)[C@H]([C@H](OC(=O)c3ccccc3)[C@]3(O)C[C@H](OC(=O)[C@H](O)[C@@H](NC(=O)c4ccccc4)c4ccccc4)C(C)=C1C3(C)C)[C@]1(OC(C)=O)CO[C@@H]1C[C@@H]2O [PACLITAXEL]
HeLa [1]
  Activity: Active
HeLa [2]
  Activity: Active
[3]
  T/C: 0%
[4]
  Time: 19 days
[5]
  LCK: 4.8
Mus musculus [6]
  Activity: -6.3%
HeLa [7]
  inhibition: Active

## CC(=O)O[C@@H]1[C@H]2[C@H]3[C@H]([C@H](OC(C)=O)[C@H](OC(C)=O)[C@]2(C)[C@@H]2[C@@H]1[C@]1(C)C(=C[C@H]2C)OC(=O)[C@@]1(C)O)[C@@]1(C)[C@@H](OC(C)=O)[C@H]2O[C@H]2C[C@]1(O)C(=O)[C@@H]3O [TACCALONOLIDE Z]
HeLa [8]
  Activity: Active
HeLa [9]
  Activity: Active
HeLa [10]
  IC50: 0.12 µM
HeLa [11]
  inhibition: Active

## CC(=O)O[C@H]1[C@H]2[C@H]([C@@H]3[C@@H](O)[C@@H]4[C@H]([C@H](C)C=C5OC(=O)[C@@](C)(O)[C@@]54C)[C@@]3(C)[C@H]1OC(C)=O)[C@@H](O)C(=O)[C@H]1C[C@@H]3O[C@@H]3[C@H](OC(C)=O)[C@]21C [TACCALONOLIDE B]
HeLa [12]
  Activity: Active
HeLa [13]
  Activity: Active
HeLa [10]
  IC50: 0.19 µM
HeLa [14]
  inhibition: Active

## CC(=O)O[C@@H]1[C@H]2[C@@H]3[C@@H](OC(C)=O)C(=O)[C@@]4(O)C[C@@H]5O[C@@H]5[C@H](OC(C)=O)[C@]4(C)[C@H]3C[C@H](OC(C)=O)[C@]2(C)[C@@H]2[C@@H]1[C@]1(C)C(=C[C@H]2C)OC(=O)[C@@]1(C)O [TACCALONOLIDE R]
HeLa [15]
  Activity: Active
HeLa [16]
  Activity: Active
HeLa [10]
  IC50: 13.1 µM
HeLa [17]
  inhibition: Active

## CC(=O)O[C@@H]1[C@H]2[C@H]3[C@H]([C@H](OC(C)=O)[C@H](OC(C)=O)[C@]2(C)[C@@H]2[C@@H]1[C@]1(C)C(=C[C@H]2C)OC(=O)[C@@]1(C)O)[C@@]1(C)[C@@H](OC(C)=O)[C@H]2O[C@H]2C[C@]1(O)C(=O)[C@@H]3OC(C)=O [TACCALONOLIDE AA]
HeLa [18]
  Activity: Active
HeLa [10]
  IC50: 0.0323 µM
HeLa [19]
  inhibition: Active
HeLa [20]
  Activity: Active

## CC(=O)O[C@@H]1[C@H]2[C@@H]3[C@@H](O)C(=O)[C@H]4C[C@@H]5O[C@@H]5[C@H](OC(C)=O)[C@]4(C)[C@H]3C[C@H](OC(C)=O)[C@]2(C)[C@@H]2[C@@H]1[C@]1(C)C(=C[C@H]2C)OC(=O)[C@@]1(C)O [TACCALONOLIDE E]
HeLa [21]
  Activity: Active
HeLa [22]
  Activity: Active
HeLa [10]
  IC50: 0.644 µM
[23]
  T/C: 17%
[24]
  T/C: 81%
[25]
  Time: 5 days
[26]
  Time: 1 days
[27]
  LCK: 1.25
[28]
  LCK: 0.25
Mus musculus [29]
  Activity: -4.1%
Mus musculus [30]
  Activity: -2%
[31]
  mortality at 288 h: 0%
[32]
  mortality at 288 h: 0%
HeLa [33]
  inhibition: Active

## CC(=O)O[C@@H]1[C@H]2[C@@H]3[C@@H](OC(C)=O)C(=O)[C@@]4(O)C[C@@H]5O[C@@H]5[C@H](OC(=O)CC(C)C)[C@]4(C)[C@H]3C[C@H](OC(C)=O)[C@]2(C)[C@@H]2[C@@H]1[C@]1(C)C(=C[C@H]2C)OC(=O)[C@@]1(C)O [TACCALONOLIDE T]
HeLa [34]
  Activity: Active
HeLa [35]
  Activity: Active
HeLa [10]
  IC50: 0.335 µM
HeLa [36]
  inhibition: Active

## CC(=O)O[C@H]1[C@H]2[C@H]([C@@H]3[C@@H](O)[C@@H]4[C@H]([C@H](C)C=C5OC(=O)[C@@](C)(O)[C@@]54C)[C@@]3(C)[C@H]1OC(C)=O)[C@@H](O)C(=O)[C@@]1(O)C[C@@H]3O[C@@H]3[C@H](OC(C)=O)[C@]21C [TACCALONOLIDE AB]
HeLa [37]
  Activity: Active
HeLa [38]
  Activity: Active
HeLa [10]
  IC50: 2.77 µM
HeLa [39]
  inhibition: Active
